The test system of data set [1] is Mus musculus. The experiment in a line: Antiinflammatory activity in DSS-induced male C57BL/6 mouse model of inflammatory bowel disease assessed as normal appearance of goblet cells at 20 mg/kg, IG administered with compound and DSS for 7 days followed by DSS replacement with distilled water for 3 days by H and E staining based analysis. Format: functional, organism-based. The conditions noted are these: time 10.0 day.

For data set [2], the system named is Mus musculus. Briefly: Protection against LPS-induced C57BL/6 mouse model of acute lung injury assessed as reduction in thickening of the alveolar septum in lungs at 20 mg/kg, po administered 3 times for every 12 hrs followed by LPS stimulation at 5 mg/kg and measured after 6 hrs by H and E staining based analysis. Format: functional, organism-based. The conditions noted are these: time 30.0 hrs. In short, it runs like this:
(§1)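 LPS-induced ALI in C57BL/6 mice: 20 mg/kg orally three times at 12 h intervals, then intratracheal LPS 5 mg/kg, killed at 6 h. Lungs paraffin-embedded, cut into 5 μm sections and H&E stained. Viewed at ×20.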

The subject of data set [3] is Mus musculus. Briefly: Antiinflammatory activity in DSS-induced male C57BL/6 mouse model of inflammatory bowel disease assessed as inhibition of IL-6 release in plasma at 20 mg/kg, IG administered with compound and DSS for 7 days followed by DSS replacement with distilled water for 3 days. Format: functional, organism-based. The settings on record: time 10.0 day.
A short description of data set [4]: Acute toxicity in male ICR mouse assessed as histopathological changes in lung at 500 to 1000 mg/kg, po administered daily for 10 days by H and E staining based analysis. Format: organism-based. The conditions noted are these: in vivo, 240 h, dose 500-1000 mg/kg, time 10 day. In a few lines: (§2)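 Male ICR mice (8 weeks, 30 g ± 2 g), acclimatised 1 week, randomised into 1000 mg/kg, 500 mg/kg and untreated control groups (n = 24 total). Dosed by daily gavage, compound dissolved in 0.5 % DMSO then added to normal saline. Body weight and behaviour recorded daily. Euthanised after 10 days; heart, liver, spleen, lung and kidney examined by H&E staining.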

In data set [5] the test system is Mus musculus. Briefly: Protection against LPS-induced C57BL/6 mouse model of acute lung injury assessed as reduction in inflammatory cell infiltration in lung at 20 mg/kg, po administered 3 times for every 12 hrs followed by LPS stimulation at 5 mg/kg and measured after 6 hrs by immunohistochemical staining based analysis. Format: functional, organism-based. The settings on record: time 30.0 hrs. In a few lines:
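LPS-induced ALI in C57BL/6 mice: 20 mg/kg orally three times at 12 h intervals, then intratracheal LPS 5 mg/kg, lungs taken at 6 h. F4/80 IHC: xylene deparaffinisation, citrate pH 6 retrieval for 25 min, primary antibody at 4 °C for 12 h, secondary 1:2000, DAB and hematoxylin. Viewed at ×20.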

The nature of data set [6]: AUC (0 to t) in male Sprague-Dawley rat at 1 mg/kg, iv measured upto 24 hrs by triple quadrupole mass spectrometric analysis. Format: ADME, organism-based. The settings on record: in vivo. In short, it runs like this:
(§3)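 Male SD rats (8 weeks, 200 g ± 20 g), n = 3 per route. Oral: 10 mg/kg by gavage in 0.05 % DMSO/normal saline, tail-vein blood at 13 times from 10 min to 24 h. IV: 1 mg/kg tail vein in 5 % DMSO/30 % PEG400/65 % saline, 14 samples from 5 min to 24 h. Heparinised plasma precipitated with acetonitrile containing internal standard. Non-compartmental analysis on mean concentrations.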

Data set [7] concerns Mus musculus. The experiment in a line: Antiinflammatory activity in DSS-induced male C57BL/6 mouse model of inflammatory bowel disease assessed as increase in body weight at 20 mg/kg, IG administered with compound and DSS for 7 days followed by DSS replacement with distilled water for 3 days. Format: functional, organism-based. The settings on record: time 10.0 day.
Data set [8] relates to J774.A1. Briefly: Antiinflammatory activity in LPS-induced mouse J774.A1 cells assessed as inhibition of IL-6 production pretreated for 30 mins followed by LPS stimulation and measured after 24 hrs by ELISA. Format: functional, cell-based. In a few lines:
(§4)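 Cells pretreated 30 min with a gradient of concentrations (2.5–10 μM range) or DMSO, then given LPS 0.5 μg/mL for 24 h. IL-6 in medium measured by ELISA and normalised to living cell number by MTT. Expressed as % of the LPS group, mean ± SEM of triplicates. IC50 taken from the concentration-response.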
Background: An ELISA detects its analyte on a solid surface through an enzyme-linked reagent.

The subject of data set [9] is Mus musculus. The experiment in a line: Protection against LPS-induced C57BL/6 mouse model of acute lung injury assessed as reduction in inflammatory cell infiltration in lung at 20 mg/kg, po administered 3 times for every 12 hrs followed by LPS stimulation at 5 mg/kg and measured after 6 hrs by H and E staining based analysis. Format: functional, organism-based. The conditions noted are these: time 30.0 hrs. In a few lines: as §1

A further data set has as its system THP-1. The experiment in a line: Antiinflammatory activity in LPS-induced human THP-1 cells assessed as inhibition of IL-6 production pretreated for 30 mins followed by LPS stimulation and measured after 24 hrs by ELISA. Format: functional, cell-based. In short, it runs like this: as §4
Data set [10] is described as follows: Oral bioavailability in male Sprague-Dawley rat at 10 mg/kg measured upto 24 hrs by triple quadrupole mass spectrometric analysis. Format: ADME, organism-based. The conditions noted are these: in vivo. In a few lines: as §3
Data set [11] in a line: Tmax in male Sprague-Dawley rat at 10 mg/kg, po measured upto 24 hrs by triple quadrupole mass spectrometric analysis. Format: ADME, organism-based. The settings on record: in vivo. In short, it runs like this:
as §3

Data set [12] deals with J774.A1. Briefly: Antiinflammatory activity in LPS-induced mouse J774.a1 cells assessed as inhibition of IL-6 production at 10 uM pretreated for 2 hrs followed by LPS stimulation and measured after 30 mins by ELISA relative to control. Format: functional. The conditions noted are these: time 2.5 hrs. In a few lines:
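J774A.1 cells (DMEM, 10 % FBS, 37 °C) treated with 10 μM compound or 4-HC for 2 h, then LPS. After 30 min, IL-6 in medium measured by ELISA. Result is % inhibition, mean ± SEM of three independent experiments.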

Data set [13] relates to Mus musculus. Briefly: Protection against LPS-induced C57BL/6 mouse model of acute lung injury assessed as reduction in protein level in BALF at 20 mg/kg, po administered 3 times for every 12 hrs followed by LPS stimulation at 5 mg/kg and measured after 6 hrs. Format: functional, organism-based. The conditions noted are these: time 30.0 hrs. In short, it runs like this: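 C57BL/6 mice, 6 per group. Gavaged at 20 mg/kg three times at 12 h intervals; controls received saline, and dexamethasone 20 mg/kg served as reference. After the last dose, LPS 5 mg/kg given intratracheally. At 6 h, blood collected for serum IL-6 by ELISA. Left lung lavaged with 3 × 200 μL saline, and BALF assayed for IL-6, total protein and neutrophil count. Mean ± SEM, n = 6.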

A short description of data set [14]: Acute toxicity in male ICR mouse assessed as histopathological changes in heart at 500 to 1000 mg/kg, po administered daily for 10 days by H and E staining based analysis. Format: organism-based. The settings on record: in vivo, 240 h, dose 500-1000 mg/kg, time 10 day. In a few lines:
as §2

Data set [15] can be described thus: Acute toxicity in male ICR mouse assessed as reduction in body weight at 500 to 1000 mg/kg, po administered daily for 10 days and measured daily for 2 to 10 days. Format: organism-based. The settings on record: in vivo, 240 h, dose 500-1000 mg/kg, time 10 day. In short, it runs like this: as §2

Activity calls are given as the source filed them. The rule behind the calls is not given here.

Data on one compound can be found in ChEMBL document CHEMBL5500386, “Design, synthesis and bioactivity evaluation of 4-hydroxycoumarin derivatives as potential anti-inflammatory agents against acute lung injury and colitis” (Eur J Med Chem, 2024).

In general, AUC(0-t) refers to exposure summed from dosing to a finite time, without extrapolation to infinity. A low value points to low exposure. Usually IC50 stands for the concentration that inhibits the measured activity by half. For orientation: bioavailability means dose-corrected exposure relative to a reference, in per cent. A word on the Tmax: it is the time at which the peak concentration occurs. By inhibition is commonly meant how much of the control response was suppressed.

Take `CC(=O)N1CCN(CCOc2cc(=O)oc3ccccc23)CC1`: the result in the data set with Mus musculus [1], with Mus musculus [2], in the data set with Mus musculus [3], in the data set on Mus musculus [5], in the data set on Mus musculus [7] and in the data set on Mus musculus [9] was Active. For the same compound, the result in the data set with Mus musculus [13] was Active. Besides, the Activity result was “Non-Toxic” in [4]; “Dose-Dependent Effect” with J774.A1 [8] (time 24.5 hrs); “Dose-Dependent Effect” in the data set with THP-1 (time 24.5 hrs); “Non-Toxic” in [14]; “Non-Toxic” in data set [15]. In addition, the AUC(0-t) at 24 h in data set [6] turned out to be 929 ng·h/mL. For the same compound, the values for the IC50 in the data set with J774.A1 [8] and in the data set on THP-1 were 4.57 µM and 6.51 µM, respectively. This compound also gave a bioavailability in [10] of 28.7%. Also, the time to peak (Tmax) in [11] was determined as 40.2 min. Further, in the data set on J774.A1 [12], the inhibition at 10 µM amounted to 51.6%.
